Calls of active or inactive are those of the source. The rule behind the calls is not given here.
What was measured:
HCT-116 [1] = experiment: Antiproliferative activity against human HCT116 cells after 24 hrs by MTT assay; format: functional, cell-based; settings: HCT-116, 24 h
Procedure, shortened: (§1)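 1×10^4 cells/well seeded in DMEM with 10% FBS and antibiotic-antimycotic, grown 24 h at 37 °C under 5% CO2. Compounds diluted in phenol red-free DMEM with 2% FBS and given for 24 h, with vehicle control. MTT (5 mg/mL, 20 µL) added for 3 h. Formazan dissolved in DMSO, absorbance read at 570 nm. IC50 is the concentration giving 50% growth inhibition.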

MDA-MB-231 [2] = experiment: Antiproliferative activity against human MDA-MB-231 cells after 24 hrs by MTT assay; format: functional, cell-based; settings: MDA-MB-231, 24 h; procedure, shortened: as §1
PC-3 [3] = experiment: Antiproliferative activity against human PC3 cells after 24 hrs by MTT assay; format: functional, cell-based; settings: PC-3, 24 h; procedure, shortened: as §1
U-937 [4] = experiment: Antiproliferative activity against human U937 cells after 24 hrs by MTT assay; format: functional, cell-based; settings: U-937, 24 h; procedure, shortened: as §1
HEK293 = experiment: Cytotoxicity against human HEK293 cells after 24 hrs by MTT assay; format: cell-based; settings: HEK293, 24 h; procedure, shortened: as §1
MCF7 [5] = experiment: Antiproliferative activity against human MCF7 cells after 24 hrs by MTT assay; format: functional, cell-based; settings: MCF7, 24 h; procedure, shortened: as §1
MDA-MB-231 [6] = experiment: Induction of reactive oxygen species production in human MDA-MB-231 cells after 24 hrs by DCFH-DA dye based flow cytometry; format: functional, cell-based
Procedure, shortened: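 MDA-MB-231 cells (1×10^6) seeded 24 h in six-well plates, then treated 24 h. Cells harvested, washed in PBS and fixed in absolute methanol. Cells resuspended in PBS with 15 µg/mL DCFH-DA for 30 min in the dark, then pelleted, taken up in PBS, and fluorescence read by flow cytometry.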

U-937 [7] = experiment: Induction of cell cycle arrest in human U937 cells assessed as accumulation at subG1 phase at IC50 concentration measured after 24 hrs by propidium iodide staining based flow cytometry; format: functional
Procedure, shortened: (§2)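 1×10^6 cells seeded in six-well plates and treated 24 h. Floating and trypsinized adherent cells pooled and fixed in 70% ethanol. Cells washed in PBS, then stained 30 min at room temperature in the dark with 30 µg/mL propidium iodide in PBS containing RNase A. DNA content measured by flow cytometry.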

PC-3 [8] = experiment: Induction of cell cycle arrest in human PC3 cells assessed as accumulation at subG1 phase at IC50 concentration measured after 24 hrs by propidium iodide staining based flow cytometry; format: functional; procedure, shortened: as §2
MDA-MB-231 [9] = experiment: Induction of cell cycle arrest in human MDA-MB-231 cells assessed as accumulation at subG1 phase at IC50 concentration measured after 24 hrs by propidium iodide staining based flow cytometry; format: functional; procedure, shortened: as §2
MCF7 [10] = experiment: Induction of cell cycle arrest in human MCF7 cells assessed as accumulation at subG1 phase at IC50 concentration measured after 24 hrs by propidium iodide staining based flow cytometry; format: functional; procedure, shortened: as §2
HCT-116 [11] = experiment: Induction of cell cycle arrest in human HCT116 cells assessed as accumulation at subG1 phase at IC50 concentration measured after 24 hrs by propidium iodide staining based flow cytometry; format: functional; procedure, shortened: as §2

Row | IC50 (HCT-116 [1]) [µM] | IC50 (MDA-MB-231 [2]) [µM] | IC50 (PC-3 [3]) [µM] | IC50 (U-937 [4]) [µM] | IC50 (MCF7 [5]) [µM] | Compound | IC50 (HEK293) [µM] | Activity (MDA-MB-231 [6]) | Activity (U-937 [7]) | Activity (PC-3 [8]) | Activity (MDA-MB-231 [9]) | Activity (MCF7 [10]) | Activity (HCT-116 [11])
1 | > 100 | 13.1 | 67.2 | > 100 | > 100 | O=C1NC(O)(CCn2cc(C3=CCCCC3)nn2)C(OCc2ccccc2)=C1OCc1ccccc1 (centres undefined) | 70 | Active | – | – | – | – | –
2 | > 100 | > 100 | > 100 | 90.2 | 46.2 | CCCCCCCCN1C(=O)C(OCc2ccccc2)=C(OCc2ccccc2)/C1=C/Cn1cc(-c2ccccn2)nn1 | 83 | – | – | – | – | – | –
3 | 51.2 | > 100 | > 100 | > 100 | 39.2 | O=C1NC(O)(CCn2cc(Cc3ccccc3)nn2)C(OCc2ccccc2)=C1OCc1ccccc1 (centres undefined) | 86 | – | – | – | – | – | –
4 | > 100 | > 100 | > 100 | > 100 | > 100 | O=C1O/C(=C\Cn2cc(C3CC3)nn2)C(OCc2ccccc2)=C1OCc1ccccc1 | > 100 | – | – | – | – | – | –
5 | > 100 | > 100 | 80.3 | 84.2 | 24.3 | CCCCCCCCN1C(=O)C(OCc2ccccc2)=C(OCc2ccccc2)C1(O)CCn1cc(-c2ccccn2)nn1 (centres undefined) | > 100 | – | – | – | – | – | –
6 | > 100 | > 100 | > 100 | > 100 | > 100 | COC1=C(OC)/C(=C/Cn2cc(C3CC3)nn2)OC1=O | > 100 | – | – | – | – | – | –
7 | > 100 | 35.5 | > 100 | > 100 | > 100 | CCCCCC(O)c1cn(C/C=C2\OC(=O)C(OC)=C2OC)nn1 (centres undefined) | 80 | – | – | – | – | – | –
8 | > 100 | > 100 | 65.5 | 60.2 | 32 | CC(C)(C)c1ccc(-c2cn(CCC3(O)C(OCc4ccccc4)=C(OCc4ccccc4)C(=O)N3CCc3ccccc3)nn2)cc1 (centres undefined) | 71 | – | – | – | – | – | –
9 | 64.3 | > 100 | > 100 | > 100 | > 100 | CCCCc1cn(C/C=C2\OC(=O)C(OCc3ccccc3)=C2OCc2ccccc2)nn1 | > 100 | – | – | – | – | – | –
10 | > 100 | 87.5 | > 100 | > 100 | 35 | COC1=C(OC)/C(=C/Cn2cc(CCCCO)nn2)OC1=O | > 100 | – | – | – | – | – | –
11 | > 100 | > 100 | 35 | > 100 | > 100 | CCCc1cn(CCC2(O)C(OCc3ccccc3)=C(OCc3ccccc3)C(=O)N2CCC)nn1 (centres undefined) | 90 | – | – | – | – | – | –
12 | > 100 | > 100 | > 100 | 80.5 | 66.8 | CCCc1cn(C/C=C2/C(OCc3ccccc3)=C(OCc3ccccc3)C(=O)N2CCC)nn1 | 82 | – | – | – | – | – | –
13 | > 100 | 51.2 | > 100 | > 100 | > 100 | CC(C)(C)c1ccc(-c2cn(C/C=C3\OC(=O)C(OCc4ccccc4)=C3OCc3ccccc3)nn2)cc1 | > 100 | – | – | – | – | – | –
14 | > 100 | > 100 | > 100 | > 100 | > 100 | COC1=C(OC)/C(=C/Cn2cc(-c3ccccc3)nn2)OC1=O | > 100 | – | – | – | – | – | –
15 | > 100 | > 100 | > 100 | > 100 | > 100 | Cc1ccc(-c2cn(C/C=C3\OC(=O)C(OCc4ccccc4)=C3OCc3ccccc3)nn2)cc1 | > 100 | – | – | – | – | – | –
16 | > 100 | 74.7 | > 100 | > 100 | > 100 | CCCCCCc1cn(C/C=C2\OC(=O)C(OC)=C2OC)nn1 | > 100 | – | – | – | – | – | –

Row | IC50 (HCT-116 [1]) [µM] | IC50 (MDA-MB-231 [2]) [µM] | IC50 (PC-3 [3]) [µM] | IC50 (U-937 [4]) [µM] | IC50 (MCF7 [5]) [µM] | Compound | IC50 (HEK293) [µM] | Activity (MDA-MB-231 [6]) | Activity (U-937 [7]) | Activity (PC-3 [8]) | Activity (MDA-MB-231 [9]) | Activity (MCF7 [10]) | Activity (HCT-116 [11])
17 | > 100 | > 100 | > 100 | 30 | > 100 | COC1=C(OC)/C(=C/Cn2cc(-c3ccc(C(C)(C)C)cc3)nn2)OC1=O | > 100 | – | – | – | – | – | –
18 | – | 14 | 7 | – | 6 | CC/C(=C(\c1ccccc1)c1ccc(OCCN(C)C)cc1)c1ccccc1 [TAMOXIFEN] | 50 | – | – | – | – | – | –
19 | > 100 | > 100 | > 100 | > 100 | > 100 | COC1=C(OC)/C(=C/Cn2cc(-c3ccccn3)nn2)OC1=O | > 100 | – | – | – | – | – | –
20 | > 100 | > 100 | 43 | 56.5 | 25.1 | CC(C)(C)c1ccc(-c2cn(CCC3(O)NC(=O)C(OCc4ccccc4)=C3OCc3ccccc3)nn2)cc1 (centres undefined) | > 100 | – | – | – | – | – | –
21 | > 100 | > 100 | > 100 | > 100 | > 100 | CCCc1cn(C/C=C2\OC(=O)C(OCc3ccccc3)=C2OCc2ccccc2)nn1 | > 100 | – | – | – | – | – | –
22 | 46.3 | 18.3 | 35.3 | 20.3 | 22.6 | COC1=C(OC)C(O)(CCn2cc(-c3ccccc3)nn2)NC1=O (centres undefined) | 62 | Active | Active | Active | Active | Active | Active
23 | 53.4 | 21.1 | > 100 | 21.5 | 20.5 | O=C1NC(O)(CCn2cc(-c3ccccc3)nn2)C(OCc2ccccc2)=C1OCc1ccccc1 (centres undefined) | > 100 | Active | Active | Active | Active | Active | Active
24 | > 100 | > 100 | > 100 | > 100 | > 100 | CCCCCc1cn(C/C=C2\OC(=O)C(OCc3ccccc3)=C2OCc2ccccc2)nn1 | > 100 | – | – | – | – | – | –
25 | > 100 | > 100 | > 100 | 70.2 | > 100 | O=C1O/C(=C\Cn2cc(-c3ccccn3)nn2)C(OCc2ccccc2)=C1OCc1ccccc1 | > 100 | – | – | – | – | – | –
26 | 83.1 | 29.2 | 71.3 | > 100 | 40 | O=C1O/C(=C\Cn2cc(Cc3ccccc3)nn2)C(OCc2ccccc2)=C1OCc1ccccc1 | 70 | Active | – | – | – | – | –
27 | > 100 | > 100 | > 100 | > 100 | 53.6 | O=C1O/C(=C\Cn2cc(CCCCO)nn2)C(OCc2ccccc2)=C1OCc1ccccc1 | > 100 | – | – | – | – | – | –
28 | > 100 | 44 | > 100 | > 100 | > 100 | O=C1O/C(=C\Cn2cc(-c3ccccc3)nn2)C(OCc2ccccc2)=C1OCc1ccccc1 | > 100 | – | – | – | – | – | –
29 | > 100 | > 100 | > 100 | > 100 | 35 | COC1=C(OC)/C(=C/Cn2cc(CO)nn2)OC1=O | > 100 | – | – | – | – | – | –
30 | 74.3 | 82.2 | 84.2 | 54 | 24 | Cc1ccc(-c2cn(CCC3(O)NC(=O)C(OCc4ccccc4)=C3OCc3ccccc3)nn2)cc1 (centres undefined) | 45 | – | – | – | – | – | –
31 | > 100 | > 100 | > 100 | > 100 | > 100 | COC1=C(OC)/C(=C/Cn2cc(Cc3ccccc3)nn2)OC1=O | > 100 | – | – | – | – | – | –
32 | > 100 | > 100 | 55.6 | > 100 | > 100 | O=C1O/C(=C\Cn2cc(C3=CCCCC3)nn2)C(OCc2ccccc2)=C1OCc1ccccc1 | > 100 | – | – | – | – | – | –

Source: ChEMBL document CHEMBL3297682, “Synthesis and anticancer activity of γ-(triazolyl ethylidene)butenolides and polyfunctional pyrrolinones” (Eur J Med Chem, 2014)
